The source made the active and inactive calls. The calls are words filed in the database; no cut-off is given here.
Columns and labels:
[1] = Inhibition of human His6-tagged DNA polymerase gamma expressed using baculovirus assessed as inhibition of incorporation of dTTP into poly(dA)/oligo(dT)18 after 60 mins
Procedure, shortened: (§1)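 Compound in DMSO was sonicated for 30 s, then held with enzyme (0.05 units final) at 0 °C for 10 min in 50 mM Tris-HCl pH 7.5, 1 mM DTT, 50% glycerol, 0.1 mM EDTA. The mixture was added to the standard reaction mix with poly(dA)/oligo(dT)18 (A/T = 2/1) and dTTP, 37 °C, 60 min. Activity was relative to no-inhibitor control; mean ± SE, three independent experiments.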

[2] = target: DNA polymerase beta (Rattus norvegicus, UniProt P06766); test: Inhibition of rat DNA polymerase beta expressed in Escherichia coli JMpbeta5 assessed as inhibition of incorporation of dTTP into poly(dA)/oligo(dT)18 after 60 mins; procedure, shortened: as §1
[3] = target: T1, DNA-directed DNA polymerase (Enterobacteria phage T4, UniProt P04415); test: Inhibition of T4 bacteriophage DNA polymerase assessed as inhibition of incorporation of dTTP into poly(dA)/oligo(dT)18 after 60 mins; parameters: species or system Tequatrovirus T4; procedure, shortened: as §1
T1 sequence (P04415 whole entry): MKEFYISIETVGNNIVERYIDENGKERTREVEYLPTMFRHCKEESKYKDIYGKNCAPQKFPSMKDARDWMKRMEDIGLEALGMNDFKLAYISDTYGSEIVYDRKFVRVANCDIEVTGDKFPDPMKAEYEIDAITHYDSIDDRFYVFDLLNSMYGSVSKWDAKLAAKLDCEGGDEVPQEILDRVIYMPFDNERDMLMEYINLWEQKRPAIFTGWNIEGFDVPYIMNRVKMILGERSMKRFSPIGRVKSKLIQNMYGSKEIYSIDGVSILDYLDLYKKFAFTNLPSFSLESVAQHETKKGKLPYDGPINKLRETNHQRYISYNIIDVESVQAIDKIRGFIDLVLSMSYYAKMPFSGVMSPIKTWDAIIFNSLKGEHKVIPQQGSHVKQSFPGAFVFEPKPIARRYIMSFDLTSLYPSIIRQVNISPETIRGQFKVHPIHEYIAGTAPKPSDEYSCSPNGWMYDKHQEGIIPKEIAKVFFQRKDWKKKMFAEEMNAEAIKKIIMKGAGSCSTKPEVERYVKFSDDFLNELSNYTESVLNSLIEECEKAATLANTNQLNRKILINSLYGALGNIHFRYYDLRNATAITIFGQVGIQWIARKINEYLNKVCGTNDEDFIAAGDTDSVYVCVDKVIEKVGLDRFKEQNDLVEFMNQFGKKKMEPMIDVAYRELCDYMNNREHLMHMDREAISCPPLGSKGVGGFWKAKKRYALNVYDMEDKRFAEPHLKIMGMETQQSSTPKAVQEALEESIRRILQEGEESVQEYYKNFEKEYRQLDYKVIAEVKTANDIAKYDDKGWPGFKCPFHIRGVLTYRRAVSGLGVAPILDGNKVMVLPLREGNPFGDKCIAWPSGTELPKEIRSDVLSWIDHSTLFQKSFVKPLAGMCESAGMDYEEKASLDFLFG

[4] = test system: Escherichia coli; test: Inhibition of Escherichia coli polymerase DNA polymerase 1 Klenow fragment assessed as inhibition of incorporation of dTTP into activated DNA primer after 60 mins
[5] = test system: Brassica oleracea var. botrytis; test: Inhibition of cauliflower DNA polymerase alpha assessed as inhibition of incorporation of dTTP into activated DNA primer after 60 mins
[6] = test system: HCT-116; test: Growth inhibition of against human HCT116 cells after 24 hrs by WST-1 assay; assay type: functional; conditions: HCT-116, 24 h
Procedure, shortened: (§2)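 Cancer cells were grown in McCoy's 5A with 10% FBS and penicillin/streptomycin, 37 °C, 5% CO2. Cells were seeded at 1 × 10^4 per well, cultured 12 h, then given compound (10 mM DMSO stock diluted in medium, 0.5% DMSO) for 24 h. WST-1 was added for 4 h and absorbance read at 450/630 nm. GI50 given as mean ± SE, five independent experiments.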

[7] = Inhibition of Escherichia coli polymerase DNA polymerase 1 klenow fragment assessed as inhibition of incorporation of dTTP into poly(dA)/oligo(dT)18 after 60 mins; procedure, shortened: as §1
[8] = test system: Tequatrovirus T4; test: Inhibition of T4 bacteriophage DNA polymerase assessed as inhibition of incorporation of dTTP into activated DNA primer after 60 mins
[9] = Inhibition of human DNA polymerase epsilon assessed as inhibition of incorporation of dTTP into poly(dA)/oligo(dT)18 after 60 mins; procedure, shortened: as §1
[10] = Inhibition of rice cv. Nipponbare recombinant C-terminal-His6-tagged DNA polymerase lambda expressed in Escherichia coli assessed as inhibition of incorporation of dTTP into poly(dA)/oligo(dT)18 after 60 mins; parameters: species or system Oryza sativa; procedure, shortened: as §1
[11] = test system: BALL-1; test: Growth inhibition of human BALL-1 cells after 24 hrs by WST-1 assay; assay type: functional; conditions: BALL-1, 24 h; procedure, shortened: as §2
[12] = target: DNA-directed DNA/RNA polymerase mu (Homo sapiens, UniProt Q9NP87); test: Inhibition of human His-tagged recombinant DNA polymerase mu expressed in Escherichia coli BL21 assessed as inhibition of incorporation of dTTP into poly(dA)/oligo(dT)18 after 60 mins; procedure, shortened: as §1
[13] = Inhibition of calf DNA primase of polymerase alpha; parameters: species or system Bos taurus
[14] = Inhibition of Thermus aquaticus DNA polymerase assessed as inhibition of incorporation of dTTP into poly(dA)/oligo(dT)18 after 60 mins at 74 degC
Procedure, shortened: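 Taq pol (0.05 units) was preincubated with compound (DMSO, sonicated) at 0 °C for 10 min, then reacted with poly(dA)/oligo(dT)18 (A/T = 2/1) and dTTP at 74 °C for 60 min. Activity was expressed relative to no-inhibitor control; mean ± SE, three independent experiments.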

[15] = Inhibition of cauliflower DNA polymerase alpha assessed as inhibition of incorporation of dTTP into poly(dA)/oligo(dT)18 after 60 mins; parameters: species or system Brassica oleracea var. botrytis; procedure, shortened: as §1

Sequence of DNA-directed DNA/RNA polymerase mu (Q9NP87 whole entry): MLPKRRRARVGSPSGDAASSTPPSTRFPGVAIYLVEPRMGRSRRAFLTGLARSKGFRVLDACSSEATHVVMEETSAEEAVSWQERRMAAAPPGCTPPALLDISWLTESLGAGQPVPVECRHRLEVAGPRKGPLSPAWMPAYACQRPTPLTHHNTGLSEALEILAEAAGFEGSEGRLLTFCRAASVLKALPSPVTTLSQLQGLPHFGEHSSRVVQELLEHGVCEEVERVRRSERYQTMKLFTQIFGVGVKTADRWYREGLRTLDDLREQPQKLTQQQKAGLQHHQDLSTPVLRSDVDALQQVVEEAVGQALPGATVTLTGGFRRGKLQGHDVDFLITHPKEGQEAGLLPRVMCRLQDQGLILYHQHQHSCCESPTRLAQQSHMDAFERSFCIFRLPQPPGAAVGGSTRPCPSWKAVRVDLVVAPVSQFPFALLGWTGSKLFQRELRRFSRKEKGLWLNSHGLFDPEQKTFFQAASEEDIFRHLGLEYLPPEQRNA

Row | Compound | IC50 [1] [µM] | IC50 [2] [µM] | IC50 [3] [µM] | inhibition [4] | inhibition [5] | GI50 [6] [µM] | IC50 [7] [µM] | inhibition [8] | IC50 [9] [µM] | IC50 [10] [µM] | GI50 [11] [µM] | IC50 [12] [µM] | IC50 [13] [µM] | IC50 [14] [µM] | IC50 [15] [µM]
1 | C/C=C/C1=CC2=CC(=O)[C@@](C)(O)[C@@H](OC(=O)c3c(C)cc(O)cc3O)[C@@H]2CO1 | 67.3 | > 200 | > 200 | inactive | inactive | 64.6 | > 200 | inactive | 65.6 | > 200 | 62 | > 200 | > 200 | > 200 | > 200
2 | C/C=C/C1=CC2=CC(=O)[C@@](C)(OC(=O)c3c(C)cc(O)cc3O)[C@@H](O)[C@@H]2CO1 [PINOPHILIN A] | 55.6 | > 200 | > 200 | inactive | inactive | 51.3 | > 200 | inactive | 52 | > 200 | 50.2 | > 200 | > 200 | > 200 | > 200
3 | Cc1cc(O)cc(O)c1C(=O)O[C@H]1[C@@H]2COC(/C=C/CO)=CC2=CC(=O)[C@@]1(C)O [PINOPHILIN B] | 93.7 | > 200 | > 200 | inactive | inactive | 92.5 | > 200 | inactive | 93.9 | > 200 | 90.4 | > 200 | > 200 | > 200 | > 200
